Assays:
[1] = Half life in rat plasma; assay type: ADME
Summary of the method: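 In vitro hydrolytic stability in rat plasma, with 1,1-diphenylethylene or benzophenone as internal standard. Half-life reported in minutes with SD.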

[2] = system: Human immunodeficiency virus 1; experiment: Antiviral activity against HIV1 3B in MT4 cells by MTT assay; assay type: functional, organism-based; settings: Human immunodeficiency virus 1, 3B
Summary of the method: (§1)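 MT-4 cells infected with HIV-1 IIIB or HIV-2 ROD; protection from virus-induced cytopathicity read by MTT assay. EC50 taken as the concentration giving 50% inhibition of cytopathicity.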

MT4 = experiment: Cytotoxicity against mock-infected MT4 cells; assay type: functional; settings: Homo sapiens
[3] = system: Human immunodeficiency virus 1; experiment: Antiviral activity against HIV1 RF in CEM-SS cells by MTS cytoprotection assay; assay type: functional, organism-based; settings: Human immunodeficiency virus 1, RF
Summary of the method: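 CEM-SS cells infected with HIV-1 RF; cytoprotection against viral cytopathic effect read by MTS assay. EC50 taken as the concentration giving 50% inhibition of cytopathicity.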

[4] = system: Human immunodeficiency virus 2; experiment: Antiviral activity against HIV2 ROD in MT4 cells by MTT assay; assay type: functional, organism-based; settings: Human immunodeficiency virus 2, ROD; summary of the method: as §1
[5] = target: Human immunodeficiency virus type 1 reverse transcriptase (Human immunodeficiency virus 1, UniProt Q72547); experiment: Inhibition of recombinant HIV1 reverse transcriptase measured as inhibition of incorporation of [32P]GTP in rCDG primer; assay type: functional
Summary of the method: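 Purified recombinant HIV-1 RT p66/p51 heterodimer. Polymerase activity followed as [32P]GTP incorporation on poly(rC)/oligo(dG) homopolymer template-primer. IC50 taken from inhibition of incorporation.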

CEM-SS = experiment: Cytotoxicity against mock-infected CEM-SS cells; assay type: functional; settings: Homo sapiens

COC(=O)CCC/C=C(\c1cccc(C#N)c1)c1cc(C)c(OC)c(C(=O)OC)c1 gave a half-life [1] of 1.32 min, an EC50 [2] of 0.47 µM and a CC50 (MT4) of 10.6 µM. For the same molecule, the EC50 [3] was 0.46 µM, the EC50 [4] was > 10.6 µM and the IC50 [5] was 0.54 µM. It also gave a CC50 (CEM-SS) of 10.9 µM.
In the case of COC(=O)CCCC=C(c1cccc(C#N)c1)c1cc(C)c2oc(=O)n(C)c2c1, the half-life [1] is reported as 1.18 min, the EC50 [2] is reported as > 54.2 µM and the CC50 (MT4) is reported as 54.2 µM. For the same molecule, the EC50 [3] was > 100 µM, the EC50 [4] was > 54.2 µM and the IC50 [5] was 26.4 µM. For the same molecule, the CC50 (CEM-SS) was 12.9 µM.
With COC(=O)CCC/C=C(\c1cc(C)c(OC)c(C(=O)OC)c1)c1cc(C)c2on(C)c(=O)c2c1 the half-life [1] was 1.85 min, the EC50 [2] was 3.1 µM and the CC50 (MT4) was 27.1 µM. For the same molecule, the EC50 [3] was 1.1 µM, the EC50 [4] was > 27.1 µM and the IC50 [5] was 2 µM. The CC50 (CEM-SS) was > 5 µM.
With COC(=O)CCCC=C(c1cccc(C#N)c1)c1cc(C)c2on(C)c(=O)c2c1 the EC50 [3] was > 100 µM, the IC50 [5] was 49.6 µM and the CC50 (CEM-SS) was 14 µM.
Work on COC(=O)CCC/C=C(/c1cc(C)c(OC)c(C(=O)OC)c1)c1cc(C)c2oc(=O)n(C)c2c1 yielded an EC50 [2] of 0.09 µM, an EC50 [3] of 0.03 µM and an IC50 [5] of 0.02 µM.
Molecule COC(=O)CCC/C=C(/c1cc(C)c2on(C)c(=O)c2c1)c1cc(C)c2oc(=O)n(C)c2c1 has a half-life [1] of 0.46 min, an EC50 [2] of 4.49 µM and a CC50 (MT4) of 36.5 µM. The EC50 [3] was 1.79 µM, the EC50 [4] was > 36.5 µM and the IC50 [5] was 49.2 µM. For the same molecule, the CC50 (CEM-SS) was 11.1 µM.
COC(=O)c1cc(/C(=C\CCN2CCOC2=O)c2cc(C)c3on(C)c(=O)c3c2)cc(C)c1OC showed a half-life [1] of 22.1 min, an EC50 [3] of 2.7 µM and an IC50 [5] of 9.86 µM. It also gave a CC50 (CEM-SS) of 16.3 µM.
Work on COC(=O)CCC/C=C(/c1ccc(C#N)cc1)c1cc(C)c2oc(=O)n(C)c2c1 yielded an EC50 [2] of 1.49 µM, a CC50 (MT4) of 51 µM and an EC50 [3] of 0.59 µM. For the same molecule, the EC50 [4] was > 51 µM, the IC50 [5] was 1.2 µM and the CC50 (CEM-SS) was 21.9 µM.
COC(=O)CCC/C=C(/c1cccc(C#N)c1)c1cc(C)c2oc(=O)n(C)c2c1 gave an EC50 [3] of 1.73 µM, an IC50 [5] of 2.8 µM and a CC50 (CEM-SS) of 11.5 µM.
For COc1noc2c(C)cc(/C(=C\CCN3CCOC3=O)c3cc(C)c4on(C)c(=O)c4c3)cc12, the half-life [1] was > 1440 min, the EC50 [2] was > 1.12 µM and the CC50 (MT4) was 1.12 µM. The EC50 [3] was > 9.91 µM, the EC50 [4] was > 1.12 µM and the IC50 [5] was 7.6 µM. The CC50 (CEM-SS) was 1.54 µM.
